Results on 9 molecules are retold here after ChEMBL document CHEMBL3244294, “Dehydrative metabolites of 1-(3-chlorophenyl)-1methyl-2-phenyl-2-(2-pyridine)ethanol as potential hypocholesteremic agents” (J Med Chem, 1978).

The structures appear in SMILES notation. Bounds are passed on as bounds.

Data set [1] relates to Rattus norvegicus. The data set is described as follows: Estrogenicity in Sprague-Dawley rat assessed as uterus weight measured per gram of body weight at 25 mg/kg, po for 7 days in presence of 17-beta estradiol (reference value: 0.01 +/- 0.02 mg). Type of data set: ADME, organism-based. Further details: dose 25 mg/kg, route oral. As to conditions: in vivo, 168 h. In outline:
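From 7 days later they were dosed orally by intubation with aqueous suspensions (25 mg/kg) for 7 consecutive days. On day 8 uteri were blotted free of fluid and weighed, expressed as mg/g body weight ×100. A standard curve came from sc 17β-estradiol in peanut oil, giving µg estradiol equivalent to 25 mg compound.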

Data set [2] has as its system Serum. The data set is described as follows: Drug recovery in Sprague-Dawley rat serum at 25 mg/kg, ip after 72 hrs by RP-HPLC analysis. Type of data set: ADME, organism-based. Further details: dose 25 mg/kg, route intraperitoneal. The following applies: in vivo. In outline: (§1)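 Rats received 25 mg/kg ³H-labelled parent (tritium in 2-phenyl ring) by ip injection as an aqueous 0.26% Tween 80 suspension. Serum was taken by cardiac puncture at 2, 10 or 72 h (three rats), separated at 1700g for 30 min and deproteinized with methanol. The residue was analysed by C-18 reverse-phase HPLC. Values are percent of total recovered HPLC radioactivity.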

Data set [3] has as its system Serum. The data set is described as follows: Drug recovery in Sprague-Dawley rat serum at 25 mg/kg, ip after 2 hrs by RP-HPLC analysis. Type of data set: ADME, organism-based. Further details: dose 25 mg/kg, route intraperitoneal. As to conditions: in vivo. In outline: as §1
Data set [4] is described as follows: Drug recovery in pentane extract of Sprague-Dawley rat urine at 25 mg/kg, ip by RP-HPLC analysis. In kind it is ADME, organism-based. On the set-up: dose 25 mg/kg, route intraperitoneal. The following applies: read-out: Drug recovery. In outline: (§2)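 One rat was dosed ip at 25 mg/kg with ³H-labelled parent in aqueous 0.26% Tween 80, and urine was collected over 72 h. Urine was either pentane-extracted or fractionated on Sephadex G-10; fraction III was the radioactive eluate free of appreciable urine constituents. Fractions were analysed by C-18 reverse-phase HPLC as percent of total recovered radioactivity.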

Data set [5] relates to Serum. The data set is described as follows: Drug recovery in Sprague-Dawley rat serum at 25 mg/kg, ip after 10 hrs by RP-HPLC analysis. In kind it is ADME, organism-based. On the set-up: dose 25 mg/kg, route intraperitoneal. The following applies: in vivo. The gist of the method: as §1
Data set [6] concerns Rattus norvegicus. The data set is described as follows: Hypocholesteremic activity in Sprague-Dawley rat assessed as reduction in serum cholesterol level at 25 mg/kg for 7 days relative to control. In kind it is functional. Further details: scale not given: the % may be the effect or the level left. In outline:
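Male rats (200 g) were dosed at 25 mg/kg for 7 days, with dosing starting at 1 p.m. Sera were taken 24 h after the final dose, and serum cholesterol was determined by the method of Block et al. Results are reported as mean ± standard deviation and compared with controls by two-tailed Student's t test.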

Data set [7] concerns Serum. Put plainly: Drug recovery in hydrolyzed fraction of Sprague-Dawley rat serum at 25 mg/kg, ip after 72 hrs by RP-HPLC analysis. As to conditions: in vivo. Further details: dose 25 mg/kg, route intraperitoneal. In kind it is ADME, organism-based. The gist of the method: (§3)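 ³H-labelled parent was given at 25 mg/kg ip in aqueous 0.26% Tween 80, and serum was collected by cardiac puncture at 72 h. Part of the serum was hydrolysed for 48 h with aryl sulfatase and glucuronidase, then deproteinized with methanol. The residue was run on C-18 reverse-phase HPLC. Values are percent of total recovered HPLC radioactivity.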

Data set [8] can be described thus: Drug recovery in sephadex G-10 chromatographic fraction of Sprague-Dawley rat urine at 25 mg/kg, ip by RP-HPLC analysis. In kind it is ADME, organism-based. Further details: dose 25 mg/kg, route intraperitoneal. The following applies: read-out: Drug recovery. The gist of the method: as §2
Data set [9] has as its system Serum. Put plainly: Drug recovery in pentane extract of Sprague-Dawley rat serum treated with 1-(3-Chlorophenyl)-1-methyl-2-phenyl-2-(2-pyridine)ethanol at 25 mg/kg, ip by RP-HPLC analysis. Type of data set: ADME, organism-based. Further details: dose 25 mg/kg, route intraperitoneal. As to conditions: in vivo.
For data set [10], the system named is Serum. Put plainly: Drug recovery in Sprague-Dawley rat serum treated with 1-(3-Chlorophenyl)-1-methyl-2-phenyl-2-(2-pyridine)ethanol at 25 mg/kg, ip after 10 hrs by RP-HPLC analysis. In kind it is ADME, organism-based. On the set-up: dose 25 mg/kg, route intraperitoneal. The following applies: in vivo. In outline: as §1
Data set [11] has as its system Serum. Put plainly: Drug recovery in Sprague-Dawley rat serum treated with 1-(3-Chlorophenyl)-1-methyl-2-phenyl-2-(2-pyridine)ethanol at 25 mg/kg, ip after 72 hrs by RP-HPLC analysis. In kind it is ADME, organism-based. On the set-up: dose 25 mg/kg, route intraperitoneal. The following applies: in vivo. In outline: as §1
In data set [12] the test system is Serum. The data set is described as follows: Drug recovery in hydrolyzed fraction of Sprague-Dawley rat serum treated with 1-(3-Chlorophenyl)-1-methyl-2-phenyl-2-(2-pyridine)ethanol at 25 mg/kg, ip after 72 hrs by RP-HPLC analysis. In kind it is ADME, organism-based. As to conditions: in vivo. Further details: dose 25 mg/kg, route intraperitoneal. In outline:
as §3

Data set [13] is described as follows: Drug recovery in sephadex G-10 chromatographic fraction of Sprague-Dawley rat urine treated with 1-(3-Chlorophenyl)-1-methyl-2-phenyl-2-(2-pyridine)ethanol at 25 mg/kg, ip by RP-HPLC analysis. In kind it is ADME, organism-based. Further details: dose 25 mg/kg, route intraperitoneal. The following applies: in vivo. In outline:
as §2

Data set [14] has as its system Serum. Put plainly: Drug recovery in Sprague-Dawley rat serum treated with 1-(3-Chlorophenyl)-1-methyl-2-phenyl-2-(2-pyridine)ethanol at 25 mg/kg, ip after 2 hrs by RP-HPLC analysis. As to conditions: in vivo. In kind it is ADME, organism-based. Further details: dose 25 mg/kg, route intraperitoneal. The gist of the method: as §1

As for `CC(O)(c1cccc(Cl)c1)C(c1ccccc1)c1ccccn1` (stereo not given), the Activity in the data set on Rattus norvegicus [1] amounted to 0.49 µg; in the data set on Rattus norvegicus [6], 49.5%. Besides, the Drug recovery came out at 1.2% in the data set with Serum [2], 22% in the data set with Serum [3], 0.9% in the data set with Serum [5] and 1.2% in the data set on Serum [7]. For the same molecule, the results for the dose excreted in data set [4] and in [8] were 1.6% and less than 0.1%, respectively.

Turning to `C/C(=C(/c1ccccc1)c1ccccn1)c1cccc(Cl)c1`, the Drug recovery in the data set with Serum [9] is listed as 0.1%. In addition, the Activity worked out at 0.22 µg with Rattus norvegicus [1] and 36.1% in the data set with Rattus norvegicus [6].

`C/C(=C(\c1ccccc1)c1ccccn1)c1cccc(Cl)c1` displayed a Drug recovery with Serum [9] of 0.1%. The Activity in the data set with Rattus norvegicus [1] worked out at 0.92 µg; with Rattus norvegicus [6], 62.8%.

On to `CC(O)(c1cccc(Cl)c1)C(c1ccc(O)cc1)c1ccccn1` (stereo not given), for which the Activity turned out to be 0.92 µg in the data set with Rattus norvegicus [1] and 43.5% in the data set on Rattus norvegicus [6].

In the case of `C/C(=C(/c1ccc(O)cc1)c1ccccn1)c1cccc(Cl)c1`, the Drug recovery is given as 0.9% in the data set on Serum [10], 1.1% in the data set with Serum [11], 0.4% with Serum [12] and 3.3% in data set [13]. Further, the values for the Activity in the data set with Rattus norvegicus [1] and in the data set with Rattus norvegicus [6] were 0.03 µg and 38.1%, respectively.

Consider `C/C(=C(\c1ccc(O)cc1)c1ccccn1)c1cccc(Cl)c1`, for which the Drug recovery is listed as 0.3% with Serum [10], 0.2% in the data set on Serum [11], 0.3% in the data set with Serum [12] and 0.4% in data set [13]. The results for the Activity in the data set with Rattus norvegicus [1] and in the data set with Rattus norvegicus [6] were 0.02 µg and 30.5%, respectively.

Take `C=C(c1cccc(Cl)c1)C(c1ccccc1)c1ccccn1` (stereo not given): in the data set with Rattus norvegicus [6], the Activity amounted to 10.1%.

For the molecule `c1ccc(Cc2ccccn2)cc1`, the Drug recovery is recorded as 2.4% with Serum [10]; 2.2% in the data set on Serum [11]; 1.2% in the data set on Serum [12]; 4.7% in the data set on Serum [14]; 0.2% in data set [13].

With `C=C(c1cccc(Cl)c1)C(c1ccc(O)cc1)c1ccccn1` (stereo not given), the Activity in the data set with Rattus norvegicus [6] stood at 4%.
